Where a name gives a salt, the structure may show the parent alone.
Columns and labels:
Caco-2 cell monolayers = test: Caco-2 bidirectional permeability assay; assay type: in vitro ADME; conditions: A-to-B and B-to-A
[1] = Metabolic stability in pooled mouse liver microsomes; assay type: in vitro ADME
Summary of the method: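 Microsomes pooled from ~100 B6C3F1 mice (9–10 weeks old). Triplicate incubations: 25 μM test compound with 0.25 mg/mL protein in 50 mM phosphate (pH 7.4), 0.1% DMSO, preincubated 5 min at 37°C, then started with 1 mM NADPH. Samples taken at 0–60 min and quenched in ice-cold 10% perchloric acid with internal standard. LC-MS/MS peak-area ratios used; t½ from substrate disappearance. No-NADPH and heat-inactivated controls included.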

[2] = In vivo pharmacokinetics in male BALB/c mice
Visceral leishmaniasis = conditions: cited from earlier work

- Caco-2 permeability (in words) (Caco-2 cell monolayers): negligible permeability
- Caco-2 permeability (in words) (Caco-2 cell monolayers; listed as Paromomycin): low permeability
- Stability in mouse liver microsomes (in words) [1]: unstable
- Plasma clearance as % of hepatic (liver) blood flow ([2]; IV, mice): < 10%
- clearance ([2]; male, BALB/c, mouse, plasma, iv, 15 mg/kg, CL, normal saline): 8 mL/min/kg
Structure (SMILES): NC[C@@H]1O[C@H](O[C@H]2[C@@H](O)[C@H](O[C@@H]3[C@@H](O)[C@H](N)C[C@H](N)[C@H]3O[C@H]3O[C@H](CO)[C@@H](O)[C@H](O)[C@H]3N)O[C@@H]2CO)[C@H](N)[C@@H](O)[C@@H]1O [paromomycin, Paromomycin sulfate]
- Cure rate (Visceral leishmaniasis; after 6 months, treatment with paromomycin i.m.): About 95%
- Toxicity (in words) (Visceral leishmaniasis; i.m. route): no nephrotoxicity and reversible ototoxicity

From paper PMC5754937 (Indian Journal of Pharmacology, 2017)
